Consider 17 compounds from ChEMBL document CHEMBL4673285, “Design, Synthesis, and Biological Evaluation of Linear Aliphatic Amine-Linked Triaryl Derivatives as Potent Small-Molecule Inhibitors of the Programmed Cell Death-1/Programmed Cell Death-Ligand 1 Interaction with Promising Antitumor Effects In Vivo” (J Med Chem, 2020).

Active and inactive are the calls of the source. The rule behind the calls is not given here.

The target in data set [1] is Programmed cell death protein 1/Programmed cell death 1 ligand 1 (Homo sapiens, UniProt Q9NZQ7). In words: Inhibition of PD1-Tag2/PD-L1-Tag1 (unknown origin) protein-protein interaction preincubated for 15 mins followed by addition of anti-Tag1-Eu3+ and anti-Tag2-XL665 measured after 2.5 hrs by HTRF assay. It counts as protein-complex assay. The method in brief: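 Commercial HTRF kit. Compound incubated with PD-L1-Tag1 and PD1-Tag2 at rt for 15 min, then anti-Tag1-Eu³⁺/anti-Tag2-XL665 conjugate mix added and incubated 2.5 h at rt.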
Chain of Programmed cell death protein 1/Programmed cell death 1 ligand 1 (Q15116 whole entry): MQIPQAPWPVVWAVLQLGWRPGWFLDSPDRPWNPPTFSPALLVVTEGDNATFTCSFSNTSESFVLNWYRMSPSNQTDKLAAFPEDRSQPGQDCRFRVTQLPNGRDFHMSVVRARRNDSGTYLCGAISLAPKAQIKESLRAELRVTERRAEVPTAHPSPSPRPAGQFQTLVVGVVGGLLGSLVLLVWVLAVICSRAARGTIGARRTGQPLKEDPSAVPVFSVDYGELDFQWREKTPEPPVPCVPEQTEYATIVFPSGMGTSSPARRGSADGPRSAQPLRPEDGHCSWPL
Chain of Programmed cell death protein 1/Programmed cell death 1 ligand 1 (Q9NZQ7 whole entry): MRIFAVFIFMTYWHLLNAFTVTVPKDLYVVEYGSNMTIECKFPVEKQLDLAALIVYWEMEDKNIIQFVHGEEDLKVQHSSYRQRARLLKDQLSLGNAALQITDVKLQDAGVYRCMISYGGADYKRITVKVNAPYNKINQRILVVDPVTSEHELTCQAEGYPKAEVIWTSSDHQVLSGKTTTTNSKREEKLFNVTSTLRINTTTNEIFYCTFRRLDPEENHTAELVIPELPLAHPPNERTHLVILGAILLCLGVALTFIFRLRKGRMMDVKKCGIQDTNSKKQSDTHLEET
(In general: TR-FRET usually uses a lanthanide donor and a delayed reading to cut background.)

For another data set, the system named is RAW264.7. As to the kind of experiment: Cytotoxicity against mouse RAW264.7 cells assessed as reduction in cell viability at 3.125 to 100 uM incubated for 24 hrs by Cell-titer glo Luminescent assay. It counts as cell-based. The conditions noted are these: raw264.7, 24 h, dose 3.125-100 µM. The gist of the method: (§1)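 Cells (Raji, RAW 264.7 or donor PBMCs) plated at 1 × 10⁴ per well in medium with 10% FBS. Treated for 24 h at 37 °C, 5% CO₂ with 100, 50, 25, 12.5, 6.25 or 3.125 μM compound, or buffer containing 0.2% DMSO. Viability read by CellTiter-Glo luminescence; killing rate = (1 − RLU compound/RLU control) × 100%; triplicate, mean ± SEM.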

Data set [2] in a line: Cytotoxicity against human PBMC cells assessed as reduction in cell viability at 6.3 uM incubated for 24 hrs by Cell-titer glo Luminescent assay. It counts as cell-based. The method in brief: as §1
Data set [3] is described as follows: Cytotoxicity against human PBMC cells assessed as reduction in cell viability up to 100 uM incubated for 24 hrs by Cell-titer glo Luminescent assay. It counts as cell-based. The method in brief: as §1
Data set [4] addresses T1, Programmed cell death 1 ligand 1 (Homo sapiens, UniProt Q9NZQ7). In words: Inhibition of human PD-L1 cocultured in PBMC cells assessed as inhibition of PD1/PDL1 interaction mediated increase in IFN-gamma secretion at 1 uM incubated for 72 hrs by ELISA relative to control. It counts as cell-based. The gist of the method:
(§2)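 Healthy-donor PBMCs, 1 × 10⁵ per well in RPMI 1640 with 10% FBS, stimulated with anti-CD3/anti-CD28 (1:1, 0.8 μg/mL final) plus PD-L1/Fc at 10 μg/mL final. Compound added at 0.1 or 1 μM final and cocultured 72 h at 37 °C, 5% CO₂. Supernatant IFN-γ measured by ELISA; quadruplicate, mean ± SEM.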
On the technique in general: ELISA stands for enzyme-linked immunosorbent assay.

Data set [5] deals with T1, Programmed cell death 1 ligand 1. In words: Inhibition of human PD-L1 cocultured in PBMC cells assessed as inhibition of PD1/PDL1 interaction mediated increase in IFN-gamma secretion at 0.1 uM incubated for 72 hrs by ELISA. It counts as cell-based. The method in brief:
as §2

The target is the same in data set [6]. As to the kind of experiment: Binding affinity to human PD-L1 expressed in CHOK1 cells assessed as inhibition of PD1/PDL1 protein-protein interaction at 500 nM incubated for 30 mins by flow cytometry analysis relative to control. It counts as cell-based. The conditions noted are these: CHO-K1. The gist of the method:
(§3)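 CHO-K1-hPD-L1 cells, 5 × 10⁵ per tube in PBS with 2% FBS, incubated with hPD-1/Fc (10 μg/mL final) at 4 °C for 30 min. Compound added at 500 nM final and incubated a further 30 min at 4 °C, then stained with APC anti-human IgG Fc. Percentage of hPD-1-bound cells read by flow cytometry. Blocking efficacy calculated against a no-inhibitor positive control and parental CHO-K1 negative control.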

Data set [7] shares this target. In words: Binding affinity to human PD-L1 expressed in CHOK1 cells assessed as inhibition of PD1/PDL1 protein-protein interaction at 500 nM incubated for 30 mins by flow cytometry analysis. It counts as cell-based. The conditions noted are these: CHO-K1. The method in brief:
as §3

For data set [8] the target is unchanged. In words: Binding affinity to biotinylated human AVI-PD-L1 by biolayer interferometry. The gist of the method: (§4)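 Biotinylated human PD-L1/AVI at 10 μg/mL loaded on streptavidin biosensors for 300 s, then baselined. Association with compound at 20 to 0.3125 nM plus 0 nM for 180 s, then dissociation in buffer for 300 s. Data globally fitted to a 1:1 model to give ka and kdis; apparent affinity taken as their ratio.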

The target is the same in data set [9]. In words: Binding affinity to biotinylated human AVI-PD-L1 assessed as association constant by biolayer interferometry. The method in brief: as §4
(In BLI a coated tip is dipped into the sample, and binding shifts an interference pattern.)

Data set [10] shares this target. In words: Binding affinity to biotinylated human AVI-PD-L1 assessed as dissociation rate constant by biolayer interferometry.
In another data set the test system is Raji. As to the kind of experiment: Cytotoxicity against human Raji cells assessed as reduction in cell viability at 100 uM incubated for 24 hrs by Cell-titer glo Luminescent assay. It counts as cell-based. The method in brief:
as §1

In data set [11] the target is T1, Programmed cell death 1 ligand 1. As to the kind of experiment: Inhibition of human PD-L1 cocultured in PBMC cells assessed as inhibition of PD1/PDL1 interaction mediated increase in IFN-gamma secretion at 1 uM incubated for 72 hrs by ELISA. It counts as cell-based. The gist of the method:
as §2

The target of data set [12] is T2, Lymphocyte activation gene 3 protein (Homo sapiens) (UniProt P18627).
T2 sequence (whole entry): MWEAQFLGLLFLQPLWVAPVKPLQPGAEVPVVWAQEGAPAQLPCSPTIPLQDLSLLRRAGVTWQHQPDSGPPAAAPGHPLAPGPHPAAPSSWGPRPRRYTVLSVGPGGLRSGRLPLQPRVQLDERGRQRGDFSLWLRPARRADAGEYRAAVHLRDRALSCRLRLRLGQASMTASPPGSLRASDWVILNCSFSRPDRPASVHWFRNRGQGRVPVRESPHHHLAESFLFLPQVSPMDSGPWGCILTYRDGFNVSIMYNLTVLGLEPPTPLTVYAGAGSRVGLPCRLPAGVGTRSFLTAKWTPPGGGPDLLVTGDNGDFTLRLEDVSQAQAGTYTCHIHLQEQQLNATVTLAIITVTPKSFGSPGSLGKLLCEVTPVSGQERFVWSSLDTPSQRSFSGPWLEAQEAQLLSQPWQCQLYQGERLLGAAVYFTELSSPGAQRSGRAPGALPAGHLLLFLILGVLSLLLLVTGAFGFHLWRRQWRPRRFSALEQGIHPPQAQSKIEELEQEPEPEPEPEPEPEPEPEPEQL
In words: Binding affinity to human Fc-tagged LAG3 at 500 nM measured after 600 sec by biolayer interferometry.

The target in data set [13] is CD27 antigen (Homo sapiens) (UniProt P26842). In words: Binding affinity to human Fc-tagged CD27 at 500 nM measured after 600 sec by biolayer interferometry.
Chain of CD27 antigen (Homo sapiens) (P26842 whole entry): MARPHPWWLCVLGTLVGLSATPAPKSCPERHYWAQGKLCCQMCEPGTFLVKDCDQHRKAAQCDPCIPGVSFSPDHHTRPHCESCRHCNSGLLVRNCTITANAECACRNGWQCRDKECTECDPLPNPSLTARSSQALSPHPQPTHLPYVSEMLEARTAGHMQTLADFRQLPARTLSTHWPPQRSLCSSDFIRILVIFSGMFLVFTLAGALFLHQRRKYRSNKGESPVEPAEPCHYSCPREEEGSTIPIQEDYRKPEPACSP
The target of data set [14] is Hepatitis A virus cellular receptor 2 (Homo sapiens) (UniProt Q8TDQ0). As to the kind of experiment: Binding affinity to human Fc-tagged TIM3 at 500 nM measured after 600 sec by biolayer interferometry.
Chain of Hepatitis A virus cellular receptor 2 (Homo sapiens) (Q8TDQ0 whole entry): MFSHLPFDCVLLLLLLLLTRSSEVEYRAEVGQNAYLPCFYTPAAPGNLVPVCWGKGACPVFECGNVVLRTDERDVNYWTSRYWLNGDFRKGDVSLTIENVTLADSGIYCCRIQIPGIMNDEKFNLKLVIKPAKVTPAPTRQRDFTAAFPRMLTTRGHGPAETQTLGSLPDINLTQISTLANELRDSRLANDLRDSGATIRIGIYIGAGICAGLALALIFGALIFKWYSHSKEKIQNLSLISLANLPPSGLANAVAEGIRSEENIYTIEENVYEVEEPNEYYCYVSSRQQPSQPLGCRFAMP
Data set [15] has as its target Leukocyte surface antigen CD47 (Homo sapiens) (UniProt Q08722). As to the kind of experiment: Binding affinity to human Fc-tagged CD47 at 500 nM measured after 600 sec by biolayer interferometry.
Data set [16] deals with T3, Programmed cell death 1 ligand 2 (Homo sapiens) (UniProt Q9BQ51).
T3 sequence (whole entry): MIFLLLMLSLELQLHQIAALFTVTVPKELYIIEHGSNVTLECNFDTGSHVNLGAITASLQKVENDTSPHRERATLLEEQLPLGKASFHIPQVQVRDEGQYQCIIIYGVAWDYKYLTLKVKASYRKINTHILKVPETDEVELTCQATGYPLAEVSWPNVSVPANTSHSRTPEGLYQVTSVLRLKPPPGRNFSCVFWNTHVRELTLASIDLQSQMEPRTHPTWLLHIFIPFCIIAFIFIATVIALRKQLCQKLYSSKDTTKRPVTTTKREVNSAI
As to the kind of experiment: Binding affinity to human Fc-tagged PDL2 at 500 nM measured after 600 sec by biolayer interferometry.

Data set [17] has as its target T1, Programmed cell death 1 ligand 1. As to the kind of experiment: Binding affinity to human Fc-tagged PDL1 at 500 nM measured after 600 sec by biolayer interferometry.
Data set [18] addresses Programmed cell death protein 1 (Homo sapiens) (UniProt Q15116). As to the kind of experiment: Binding affinity to human Fc-tagged PD1 at 500 nM measured after 600 sec by biolayer interferometry.

T1 sequence (Q9NZQ7 whole entry): as the sequence (Q9NZQ7 whole entry) above
Chain of Programmed cell death protein 1 (Homo sapiens) (Q15116 whole entry): as the sequence (Q15116 whole entry) above
Chain of Leukocyte surface antigen CD47 (Homo sapiens) (Q08722 whole entry): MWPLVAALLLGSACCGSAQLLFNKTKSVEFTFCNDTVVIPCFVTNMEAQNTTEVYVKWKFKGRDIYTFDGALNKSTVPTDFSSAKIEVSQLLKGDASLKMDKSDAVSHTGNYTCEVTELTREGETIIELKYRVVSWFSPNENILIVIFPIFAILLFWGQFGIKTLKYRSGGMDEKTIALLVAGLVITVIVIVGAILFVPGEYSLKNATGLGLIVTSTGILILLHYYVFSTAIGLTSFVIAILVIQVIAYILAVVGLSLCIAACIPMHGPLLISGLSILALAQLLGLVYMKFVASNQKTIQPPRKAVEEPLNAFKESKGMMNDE

On to `Cc1cc(CN2C[C@@H](O)CC2=O)c(OCc2cncc(C#N)c2)cc1NCc1cccc(-c2ccccc2)c1C`, for which the IC50 in [1] came to 1330 nM.

`Cc1cc(CN[C@H](CO)C(=O)O)c(OCc2cncc(C#N)c2)cc1NCc1cccc(-c2ccc3c(c2)OCCO3)c1C` displayed an IC50 in data set [1] of 44 nM. Against the preceding compound, the IC50 is about 30-fold lower.

For the compound `COc1cc(NCc2cccc(-c3ccccc3)c2C)c(C)cc1CN[C@H](CO)C(=O)O`, in data set [1], the IC50 is 253 nM.

Compound `N#Cc1cncc(COc2cc(NCc3cccc(-c4ccccc4)c3Br)ccc2CN[C@H](CO)C(=O)O)c1` displayed an IC50 in [1] of 206 nM.

Take `COc1cc(NCc2cccc(-c3ccccc3)c2C)c(Cl)cc1CN[C@H](CO)C(=O)O`: the Activity entry (with RAW264.7; in [2]; in data set [3]) was “Non-Toxic” each time. Further, in data set [4], the inhibition was determined as 40.9%. In [5], the inhibition entry is “inactive”. In addition, the Efficacy in [6] amounted to 98.6%. Moreover, in data set [7], the result was Active. Also, in data set [8], the Dissociation constant (KD) is 5.15 10^-10M. Besides, in data set [9], the association rate constant (kon) is 1.29 10^6/M/s. The koff in [10] was 6.64 10^-4/s.

Compound `Cc1cc(CN[C@H](CO)C(=O)O)c(OCc2cncc(C#N)c2)cc1NCc1cccc(-c2ccccc2)c1Br` showed an IC50 in [1] of 31 nM.

With `Cc1c(CNc2cc(OCc3cncc(C#N)c3)c(CN[C@H](CO)C(=O)O)cc2Cl)cccc1-c1ccccc1`, the IC50 in data set [1] amounted to 26 nM.

On to `Cc1c(CNc2cc(OCc3cncc(C#N)c3)c(CN[C@H](CO)C(=O)O)cc2Cl)cccc1-c1ccc2c(c1)OCCO2`, for which the IC50 in data set [1] was 131 nM.

For `Cc1cc(NCc2cccc(-c3ccccc3)c2C)cc(OCc2cncc(C#N)c2)c1CN[C@H](CO)C(=O)O`, inhibition in data set [1] was half-maximal at 436 nM (IC50).

For `Cc1c(CNc2ccc(CN[C@H](CO)C(=O)O)c(OCc3cncc(C#N)c3)c2)cccc1-c1ccccc1`, the Activity result (with Raji; in the data set with RAW264.7; in data set [2]; in [3]) was “Non-Toxic” each time. In data set [4], the inhibition was 42.5%. Moreover, the inhibition entry in [5] is “inactive”. Moreover, the Efficacy in [6] was 95.9%. Besides, the result in data set [7] was Active. For the same compound, the Dissociation constant (KD) in [8] is 2.96 10^-10M. In data set [9], the association rate constant (kon) was 8.49 10^5/M/s. For the same compound, the koff in data set [10] is recorded as 2.51 10^-4/s.

With `Cc1c(CNc2ccc(CN[C@H](CO)C(=O)O)c(OCc3cccc(C#N)c3)c2)cccc1-c1ccccc1`, the inhibition result in data set [11] and in data set [5] was “inactive” in each case. The Activity result (in the data set with Raji; in the data set on RAW264.7; in [2]; in [3]) was “Non-Toxic” each time. The Efficacy in [6] came to 96.1%. Further, the result in [7] and in data set [17] was Active. The Dissociation constant (KD) in data set [8] is 1.81 10^-9M. Moreover, the association rate constant (kon) in data set [9] is 6.51 10^5/M/s. In addition, the outcome in data set [12], in data set [13], in data set [14], in [15], in [16] and in [18] was inactive. Further, the koff in [10] is given as 1.18 10^-3/s.

`Cc1cc(CN[C@@H](CO)C(=O)O)c(OCc2cncc(C#N)c2)cc1NCc1cccc(-c2ccccc2)c1C`: the IC50 in data set [1] worked out at 23 nM.

With `Cc1cc(NCc2cccc(-c3ccccc3)c2C)cc(OCc2cccc(C#N)c2)c1CN[C@H](CO)C(=O)O`, in [1], the midpoint of inhibition, the IC50, lay at 363 nM.

`Cc1cc(CN[C@H](CO)C(=O)O)c(OCc2ccccc2)cc1NCc1cccc(-c2ccccc2)c1C`: the half-maximal inhibitory concentration (IC50) in [1] was 2580 nM.

For `N#Cc1cccc(COc2cc(NCc3cccc(-c4ccccc4)c3Br)ccc2CN[C@H](CO)C(=O)O)c1`, the IC50 in data set [1] was 637 nM.

In data set [1], `Cc1cc(CN[C@H](CCO)C(=O)O)c(OCc2cncc(C#N)c2)cc1NCc1cccc(-c2ccccc2)c1C` showed an IC50 of 36 nM.

Regarding `Cc1c(CN(C)c2ccc(CN[C@H](CO)C(=O)O)c(OCc3cccc(C#N)c3)c2)cccc1-c1ccccc1`, in [1], the IC50 is greater than 100000 nM.

By IC50 is commonly meant the concentration at which inhibition is half-maximal. A lower IC50 goes with inhibition by little substance. What is called inhibition is the change of the read-out against control, counted positive when it falls.
